Here are results for 2 compounds from ChEMBL document CHEMBL2417486, “Exploring natural product chemistry and biology with multicomponent reactions. 5. Discovery of a novel tubulin-targeting scaffold derived from the rigidin family of marine alkaloids” (J Med Chem, 2013).

Each structure is given as a SMILES string. pIC50: −log10 of the molar value. ≈ marks a conversion by molar mass, not a printed value. Calls of active or inactive are those of the source. No cut-off for these calls is given here. Where only a bound is given, the exact number is not on record here.

For data set [1], the system named is HeLa. The data set can be described thus: Growth inhibition of human HeLa cells after 48 hrs by MTT assay. In kind it is functional. The essentials: (§1)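 Cells seeded at 4 × 10^3 per well, grown 24 h, then treated 48 h at 0.004–100 µM from 100 or 25 mM DMSO stocks. Controls were 0.1% DMSO and phenyl arsine oxide. MTT (5 mg/mL) added for 2 h, formazan dissolved in DMSO, A490 read. […] HeLa/MCF-7 in DMEM, MES-SA lines in RPMI-1640, all with 10% FBS.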
A general note: Formazan colour is commonly taken as a measure of viable cells.

In data set [2] the test system is MCF7. The data set can be described thus: Growth inhibition of human MCF7 cells after 48 hrs by MTT assay. The format is functional. The note with it: MCF7, 48 h. In a few lines: as §1
Data set [3] relates to HeLa. The data set can be described thus: Antimitotic activity in human HeLa cells assessed as interphase microtubule organization at 1 to 10 nM after 3 hrs by Hoechst 33342 staining based inverted microscopic analysis. In kind it is functional, cell-based. The essentials: (§2)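 HeLa cells grown in EMEM with 10% FBS, sodium pyruvate and sodium bicarbonate; treated 3 h with compound (DMSO stock prediluted in medium) or 0.1% DMSO carrier. Fixed in methanol at -20°C for 30 min, blocked in 3% BSA/PBS 1 h, mouse anti-tubulin plus rabbit anti-pericentrin overnight at 4 °C, Alexafluor secondaries, Hoechst 33342 for DNA; epifluorescence imaging with Apotome.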

Data set [4] deals with T1, Tubulin beta (Homo sapiens) (UniProt P68371+Q9H4B7+Q13509+P04350+Q3ZCM7+P07437+Q13885+Q9BVA1+Q9BUF5+A6NNZ2). The data set can be described thus: Inhibition of [3H] radiolabelled colchicine binding to tubulin beta (unknown origin) at 5 uM by DEAE-cellulose filter method. The format is protein assay.
Data set [5] has as its system HeLa. The data set can be described thus: Antimitotic activity in human HeLa cells assessed as mitotic microtubule organization at 1 to 10 nM after 3 hrs by Hoechst 33342 staining based inverted microscopic analysis. The format is functional, cell-based. In a few lines: as §2
The nature of data set [6]: Inhibition of bovine brain tubulin polymerization preincubated for 15 mins followed by GTP addition measured after 20 mins by turbidimetric analysis. Details: species or system Bos taurus. The essentials: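 Bovine brain tubulin at 10 µM (1.0 mg/mL) in 0.8 M monosodium glutamate (pH 6.6 in 2 M stock) was preincubated with varying compound concentrations for 15 min at 30 °C, then cooled to 0 °C. After addition of 0.4 mM GTP, samples were warmed to 30 °C and assembly followed by turbidity at 350 nm.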

A short description of data set [7]: Growth inhibition of human UM-SCC-10B cells after 48 hrs by MTT assay. The format is functional.
Data set [8] relates to HeLa. The data set is described as follows: Cell cycle arrest in human HeLa cells assessed as accumulation at G2/M phase at 1 uM after 32 hrs using Vybrant Orange staining by flow cytometry relative to control. The format is functional, cell-based. The essentials: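 HeLa cells at 70–80% confluence were seeded at 2 × 10^5 per well in DMEM/10% FBS with penicillin G and streptomycin, left to adhere overnight, then treated at 1 µM for 32 h (0.1% DMSO control). Washed, trypsinized, stained 30 min at 37 °C with 10 µM Vybrant Orange in medium, then analysed by flow cytometry for DNA content.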
In general terms: A flow cytometer gives signals particle by particle.

Data set [9] in a line: Growth inhibition of human U373 cells after 48 hrs by MTT assay. The format is functional, U-373MG ATCC. The note with it: U373 MG.
In data set [10] the test system is SK-MEL-28. The data set can be described thus: Growth inhibition of human SK-MEL-28 cells after 48 hrs by MTT assay. The format is functional. The note with it: SK-MEL-28, 48 h.
For data set [11], the system named is A549. The data set is described as follows: Growth inhibition of human A549 cells after 48 hrs by MTT assay. The format is functional. The conditions noted are these: A549, 48 h.
Data set [12] can be described thus: Growth inhibition of human UM-SCC-22A cells after 48 hrs by MTT assay. In kind it is functional.
The nature of data set [13]: Growth inhibition of human UM-SCC-10A cells after 48 hrs by MTT assay. The note with it: UMSCC-10A. The format is functional.
In data set [14] the test system is HeLa. The data set is described as follows: Antimitotic activity in human HeLa cells assessed as disruption of interphase microtubule organization at 10 to 100 nM after 3 hrs by Hoechst 33342 staining based inverted microscopic analysis. The format is functional, cell-based. In a few lines: as §2
The subject of data set [15] is B16-F10. The data set is described as follows: Growth inhibition of mouse B16F10 cells after 48 hrs by MTT assay. The format is functional. The conditions noted are these: B16-F10, 48 h.
Data set [16] in a line: Aqueous solubility of the compound by spectrophotometric analysis. In kind it is physicochemical. In a few lines:
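Compound dispersed in ultrapure water at >0.5 mg/mL; supernatant centrifuged repeatedly until no pellet remained, then diluted 1:2 (solution:DMSO). Concentration read from absorbance at peak 335–336 nm against a calibration line made in 1:2 water/DMSO, and corrected for the DMSO dilution.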

The subject of data set [17] is HeLa. The data set can be described thus: Antimitotic activity in human HeLa cells assessed as effect on spindle length at 1 to 10 nM after 3 hrs by Hoechst 33342 staining based inverted microscopic analysis. The format is functional, cell-based. In a few lines: as §2
In data set [18] the test system is HeLa. The data set is described as follows: Antimitotic activity in human HeLa cells assessed as disruption of mitotic microtubule organization at 10 to 100 nM after 3 hrs by Hoechst 33342 staining based inverted microscopic analysis. In kind it is functional, cell-based. In a few lines: as §2
Data set [19] in a line: Growth inhibition of human Hs683 cells after 48 hrs by MTT assay. In kind it is functional. The conditions noted are these: Hs 683, 48 h.
Data set [20] can be described thus: Growth inhibition of human MES-SA cells after 48 hrs by MTT assay. The format is functional. In a few lines:
as §1

A short description of data set [21]: Growth inhibition of human doxorubicin-resistant MES-SA/Dx5 cells after 48 hrs by MTT assay. In kind it is functional. The note with it: MES-SA/Dx5, 48 h. In a few lines: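 Cells seeded at 4 × 10^3 per well, grown 24 h, then treated 48 h at 0.004–100 µM from 100 or 25 mM DMSO stocks. Controls were 0.1% DMSO and phenyl arsine oxide. MTT (5 mg/mL) added for 2 h, formazan dissolved in DMSO, A490 read.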

Data set [22] concerns UMSCC22B. The data set is described as follows: Growth inhibition of human UM-SCC-22B cells after 48 hrs by MTT assay. In kind it is functional.
The target of data set [23] is T1, Tubulin beta (Homo sapiens). The data set can be described thus: Inhibition of [3H] radiolabelled colchicine binding to tubulin beta (unknown origin) at 1 uM by DEAE-cellulose filter method. The format is protein assay.

`O=C(c1ccccc1)c1[nH]c2[nH]cnc(=O)c2c1-c1cc(Br)cc(Br)c1`: the GI50 was 95 nM in data set [1]; 95 nM in [2]; 100 nM in data set [7]; 30 nM in [9]; 20 nM in data set [10]; 30 nM in [11]. Moreover, the GI50 turned out to be 110 nM in data set [12]; 90 nM in [13]; 50 nM in data set [15]; 20 nM in data set [19]; 81 nM in [20]; 394 nM in data set [21]. In [22], this compound had a GI50 of 20 nM. Also, the result in [3], in [5] and in [17] was inactive. In [4], the inhibition turned out to be 71%. Moreover, in data set [6], the pIC50 was 5.80. The result in data set [8], in data set [14] and in data set [18] was Active. The compound further registered a solubility in data set [16] of 40 µM (≈ 18.9 µg/mL).

As to `O=C(c1ccccc1)c1[nH]c2[nH]cnc(=O)c2c1-c1ccccc1`, the GI50 in [1] was 35 nM; in data set [2], 40 nM; in data set [9] it was less than 10 nM; in data set [10], less than 10 nM; in data set [11] it was 10 nM; in [15] it was 20 nM. Also, the GI50 in data set [19] was 10 nM; in [20] it was 30 nM; in data set [21], 70 nM. Further, the inhibition in data set [23] turned out to be 58%; in data set [4], 88%. Moreover, the result in data set [3], in [5] and in data set [17] was inactive. In addition, the pIC50 in data set [6] was 5.92. The outcome in [14] and in data set [18] was Active. The compound further had a solubility in data set [16] of 10 µM (≈ 3.15 µg/mL).

Usually GI50 stands for the concentration that inhibits growth by half. A higher GI50 goes with less potent growth inhibition. Usually inhibition stands for the relative decrease from the control value, in per cent. A low value points to a weak effect. One may read the pIC50 as the IC50 on a negative log10 scale, so that one unit is a factor of ten. A lower pIC50 goes with a large IC50. One may read the solubility as the concentration that dissolves in the medium under given conditions. Low values mean little dissolved substance, high ones much dissolved substance.
